Assay results reported in ChEMBL document CHEMBL4359830, “Discovery and structure-activity relationship of novel diphenylthiazole derivatives as BTK inhibitor with potent activity against B cell lymphoma cell lines” (Eur J Med Chem, 2019).

Experiments:
Raji [1] = test: Antiproliferative activity against human Raji cells at 40 uM measured after 72 hrs by CCK-8 assay relative to control; type: functional; conditions: Homo sapiens, Raji, 72 h
How it was run: (§1)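 Ramos or Raji cells in RPMI-1640 with 10% FBS and 1% penicillin-streptomycin at 37 °C, 5% CO2. Seeded at 2000–3000 cells/well one day before compound addition. Exposure 72 h, then CCK-8 with absorbance at 450 nm. […] Single-point inhibition at 40 µM reported as mean ± standard deviation.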

Ramos [2] = test: Potency index, ratio of ibrutinib IC50 to compound IC50 for antiproliferative activity against human Ramos cells; type: functional
[3] = target: Tyrosine-protein kinase BTK (Homo sapiens, UniProt Q06187); test: Inhibition of human recombinant full length N-terminal His tagged BTK expressed in baculovirus infected Sf9 cells using poly (Glu,Tyr) 4:1 as substrate measured after 60 mins in presence of ATP by ADP-Glo kinase assay
Ramos [4] = test: Antiproliferative activity against human Ramos cells at 40 uM measured after 72 hrs by CCK-8 assay relative to control; type: functional; conditions: Homo sapiens, Ramos, 72 h; how it was run: as §1
Ramos [5] = test: Antiproliferative activity against human Ramos cells measured after 72 hrs by CCK-8 assay; type: functional, cell-based; how it was run: as §1
Raji [6] = test: Antiproliferative activity against human Raji cells measured after 72 hrs by CCK-8 assay; type: functional, cell-based; how it was run: as §1

Tyrosine-protein kinase BTK, sequence (Q06187 whole entry): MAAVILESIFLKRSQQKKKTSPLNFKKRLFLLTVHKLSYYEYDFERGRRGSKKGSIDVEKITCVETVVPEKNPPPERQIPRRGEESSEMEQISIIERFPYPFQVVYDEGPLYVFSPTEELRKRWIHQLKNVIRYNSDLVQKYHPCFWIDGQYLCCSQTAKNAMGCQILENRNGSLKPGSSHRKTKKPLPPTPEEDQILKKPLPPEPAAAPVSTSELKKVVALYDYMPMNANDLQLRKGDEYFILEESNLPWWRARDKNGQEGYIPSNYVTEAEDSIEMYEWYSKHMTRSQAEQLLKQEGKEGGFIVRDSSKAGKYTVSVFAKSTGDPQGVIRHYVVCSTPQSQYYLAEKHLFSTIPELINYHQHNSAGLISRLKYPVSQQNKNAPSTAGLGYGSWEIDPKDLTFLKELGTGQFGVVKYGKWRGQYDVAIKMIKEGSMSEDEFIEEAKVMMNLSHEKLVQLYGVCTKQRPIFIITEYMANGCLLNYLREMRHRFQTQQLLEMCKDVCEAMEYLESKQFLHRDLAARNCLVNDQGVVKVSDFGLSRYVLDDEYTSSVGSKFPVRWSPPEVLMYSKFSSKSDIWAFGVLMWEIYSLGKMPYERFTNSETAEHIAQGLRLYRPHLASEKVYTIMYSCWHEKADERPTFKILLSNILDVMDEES

IC50 [3] | IC50 (Ramos [5]) | IC50 (Raji [6]) | SMILES | inhibition at 40 µM (Raji [1]) | Ratio IC50 (Ramos [2]) | inhibition at 40 µM (Ramos [4])
0.862 µM | 1.42 µM | 2.82 µM | CN1CCN(c2ccc(Nc3nc(-c4cccc(NC(=O)c5ccc(F)cc5)c4)sc3C(N)=O)cc2)CC1 | 95.3% | 10 | 95.9%
0.073 µM | 19.7 µM | 37.4 µM | CN1CCN(c2ccc(Nc3nc(-c4cccc(NC(=O)c5ccco5)c4)sc3C(N)=O)cc2)CC1 | 84.3% | – | 96.7%
0.159 µM | 1.76 µM | 6.36 µM | CN1CCN(c2ccc(Nc3nc(-c4cccc(NC(=O)c5ccccc5)c4)sc3C(N)=O)cc2)CC1 | 91.3% | – | 98.1%
– | 25.2 µM | – | CCOC(=O)c1sc(-c2cccc(NC(=O)c3ccc(C(C)(C)C)cc3)c2)nc1Nc1ccc(C(=O)N2CCOCC2)cc1 | 13.2% | – | 82.6%
2.67 µM | 1.36 µM | 3.27 µM | CN1CCN(c2ccc(Nc3nc(-c4cccc(NC(=O)c5ccccc5F)c4)sc3C(N)=O)cc2)CC1 | 97.3% | 10 | 95.5%
6.75 µM | – | – | NC(=O)c1sc(-c2cccc(NC(=O)c3ccc(C(F)(F)F)cc3)c2)nc1Nc1ccc(N2CCOCC2)cc1 | 7.48% | – | 25.2%
– | – | – | CCOC(=O)c1sc(-c2cccc(NC(=O)c3ccc(C(F)(F)F)cn3)c2)nc1Nc1ccc(N2CCN(C)CC2)cc1 | 20.8% | – | 19%
27.8 µM | 14 µM | 35.1 µM | CN1CCN(c2ccc(Nc3nc(-c4cccc(NC(=O)c5cccc(F)c5)c4)sc3C(=O)O)cc2)CC1 | 76.3% | – | 82.7%
5.25 µM | 8.6 µM | – | CN1CCN(c2ccc(Nc3nc(-c4cccc(NC(=O)c5ccc(C(C)(C)C)cc5)c4)sc3C(N)=O)cc2)CC1 | 12.1% | – | 80.1%
2.23 µM | – | – | CC(C)(C)c1ccc(C(=O)Nc2cccc(-c3nc(Nc4ccc(N5CCOCC5)cc4)c(C(N)=O)s3)c2)cc1 | 4.42% | – | 5.57%
– | – | – | CCOC(=O)c1sc(-c2cccc(NC(=O)c3ccc(C(C)(C)C)cc3)c2)nc1Nc1ccc(N2CCN(C)CC2)cc1 | 4.22% | – | 21.2%
5.17 µM | 4.28 µM | 14 µM | CCOC(=O)c1sc(-c2cccc(NC(=O)c3ccc(C#N)cc3)c2)nc1Nc1ccc(N2CCN(C)CC2)cc1 | 79.1% | – | 97.5%
– | 5.6 µM | 8.74 µM | CN1CCN(c2ccc(Nc3nc(-c4cccc(NC(=O)c5ccc(F)c(Cl)c5)c4)sc3C(=O)O)cc2)CC1 | 87.9% | – | 98.6%
21.9 µM | 6.3 µM | 13.9 µM | CN1CCN(c2ccc(Nc3nc(-c4cccc(NC(=O)c5ccccc5F)c4)sc3C(=O)O)cc2)CC1 | 86.8% | – | 93.3%
0.161 µM | – | 15.1 µM | CCOC(=O)c1sc(-c2cccc(NC(=O)c3ccco3)c2)nc1Nc1ccc(N2CCN(C)CC2)cc1 | 87.6% | – | 50.2%
– | – | – | CCOC(=O)c1sc(-c2cccc(NC(=O)c3ccc(F)cc3)c2)nc1Nc1ccc(N2CCN(C)CC2)cc1 | 16.8% | – | 3.53%
0.617 µM | 29.8 µM | 75.3 µM | NC(=O)c1sc(-c2cccc(NC(=O)c3ccc(C(F)(F)F)cc3)c2)nc1Nc1ccc(C(=O)N2CCOCC2)cc1 | 43.8% | – | 83.8%
– | – | – | CCOC(=O)c1sc(-c2cccc(NC(=O)c3ccc(C(F)(F)F)cc3)c2)nc1Nc1ccc(C(=O)N2CCOCC2)cc1 | 6.06% | – | 49.9%
19.2 µM | 12.8 µM | 21.2 µM | CCOC(=O)c1sc(-c2cccc(NC(=O)c3cccc(F)c3)c2)nc1Nc1ccc(N2CCN(C)CC2)cc1 | 82.8% | – | 85.2%
– | 29.2 µM | – | CCOC(=O)c1sc(-c2cccc(NC(=O)c3ccc(F)c(Cl)c3)c2)nc1Nc1ccc(N2CCN(C)CC2)cc1 | 20.7% | – | 72.5%
4.2 µM | – | – | CCOC(=O)c1sc(-c2cccc(NC(=O)c3ccc(N(C)C)cc3)c2)nc1Nc1ccc(N2CCOCC2)cc1 | 7.96% | – | 12.3%
0.733 µM | 13 µM | 35.4 µM | NC(=O)c1sc(-c2cccc(NC(=O)c3ccc(F)cc3)c2)nc1Nc1ccc(C(=O)N2CCOCC2)cc1 | 82.5% | – | 91.5%
0.134 µM | 23.3 µM | 7.02 µM | CN1CCN(c2ccc(Nc3nc(-c4cccc(NC(=O)c5ccc(Cl)cc5)c4)sc3C(=O)O)cc2)CC1 | 90.9% | – | 71.6%

IC50 [3] | IC50 (Ramos [5]) | IC50 (Raji [6]) | SMILES | inhibition at 40 µM (Raji [1]) | Ratio IC50 (Ramos [2]) | inhibition at 40 µM (Ramos [4])
– | – | – | CN1CCN(c2ccc(Nc3nc(-c4cccc(NC(=O)c5ccccc5)c4)sc3C(=O)O)cc2)CC1 | 11.9% | – | 26.3%
37.1 µM | 24.8 µM | – | CCOC(=O)c1sc(-c2cccc(NC(=O)c3ccccc3)c2)nc1Nc1ccc(N2CCN(C)CC2)cc1 | 42% | – | 77.1%
2.1 µM | 2 µM | 9.27 µM | CCOC(=O)c1sc(-c2cccc(NC(=O)c3ccccc3F)c2)nc1Nc1ccc(N2CCN(C)CC2)cc1 | 89.8% | – | 96.3%
– | – | – | CCOC(=O)c1sc(-c2cccc(NC(=O)c3ccc(F)cc3)c2)nc1Nc1ccc(C(=O)N2CCOCC2)cc1 | 37.3% | – | 31.1%
5.32 µM | 4.37 µM | 5.74 µM | CC(C)(C)c1ccc(C(=O)Nc2cccc(-c3nc(Nc4ccc(N5CCOCC5)cc4)c(C(=O)O)s3)c2)cc1 | 93.8% | – | 94.3%
– | – | – | CN1CCN(c2ccc(Nc3nc(-c4cccc(NC(=O)c5cccc(F)c5)c4)sc3C(N)=O)cc2)CC1 | 2.78% | – | 16.2%
0.258 µM | – | – | NC(=O)c1sc(-c2cccc(NC(=O)c3ccc(F)cc3)c2)nc1Nc1ccc(N2CCOCC2)cc1 | 9.92% | – | 3.53%
38.1 µM | 29.5 µM | – | O=C(Nc1cccc(-c2nc(Nc3ccc(N4CCOCC4)cc3)c(C(=O)O)s2)c1)c1ccc(C(F)(F)F)cc1 | 18.8% | – | 77.4%
– | – | – | CCOC(=O)c1sc(-c2cccc(NC(=O)c3ccc(C(C)(C)C)cc3)c2)nc1Nc1ccc(N2CCOCC2)cc1 | 6.21% | – | 14%
62.8 µM | – | – | CC(C)NC(=O)c1sc(-c2cccc(NC(=O)c3ccc(C(C)(C)C)cc3)c2)nc1Nc1ccc(N2CCOCC2)cc1 | 6.39% | – | 27.9%
– | – | – | CCOC(=O)c1sc(-c2cccc(NC(=O)c3ccc(F)cc3)c2)nc1Nc1ccc(N2CCOCC2)cc1 | 25.8% | – | 3.96%
2.42 µM | – | – | CCOC(=O)c1sc(-c2cccc(NC(=O)c3ccc(C(F)(F)F)cc3)c2)nc1Nc1ccc(N2CCOCC2)cc1 | 5.44% | – | 21.8%
0.206 µM | 1.58 µM | 3.21 µM | CN1CCN(c2ccc(Nc3nc(-c4cccc(NC(=O)c5ccc(C(F)(F)F)cc5)c4)sc3C(N)=O)cc2)CC1 | 91.8% | – | 97.8%
0.614 µM | 1.36 µM | 5.7 µM | CN1CCN(c2ccc(Nc3nc(-c4cccc(NC(=O)c5ccc(Cl)cc5)c4)sc3C(N)=O)cc2)CC1 | 92.6% | 10 | 99%
0.333 µM | 28.4 µM | – | CC(C)(C)c1ccc(C(=O)Nc2cccc(-c3nc(Nc4ccc(C(=O)N5CCOCC5)cc4)c(C(N)=O)s3)c2)cc1 | 33.4% | – | 85.2%
8.53 µM | 34.1 µM | 8.96 µM | CNC(=O)c1sc(-c2cccc(NC(=O)c3ccc(C(C)(C)C)cc3)c2)nc1Nc1ccc(N2CCOCC2)cc1 | 94% | – | 65.8%
0.105 µM | – | – | CN1CCN(c2ccc(Nc3nc(-c4cccc(NC(=O)[C@H]5CC[C@H](C)CC5)c4)sc3C(N)=O)cc2)CC1 | 22.4% | – | 55%
– | – | – | CCOC(=O)c1sc(-c2cccc(NC(=O)[C@H]3CC[C@H](C)CC3)c2)nc1Nc1ccc(N2CCN(C)CC2)cc1 | 26.1% | – | 19.9%
0.637 µM | 19.8 µM | 24.5 µM | CN1CCN(c2ccc(Nc3nc(-c4cccc(NC(=O)c5ccc(C(F)(F)F)cn5)c4)sc3C(N)=O)cc2)CC1 | 84.6% | – | 96.6%
21 µM | 24.5 µM | – | CN(C)c1ccc(C(=O)Nc2cccc(-c3nc(Nc4ccc(N5CCOCC5)cc4)c(C(=O)O)s3)c2)cc1 | 24.4% | – | 74.4%
– | – | – | CCOC(=O)c1sc(-c2cccc(NC(=O)c3ccc(C(F)(F)F)cc3)c2)nc1Nc1ccc(N2CCN(C)CC2)cc1 | 33% | – | 18.4%
– | – | – | CCOC(=O)c1sc(-c2cccc(NC(=O)c3ccc(Cl)cc3)c2)nc1Nc1ccc(N2CCN(C)CC2)cc1 | 24.3% | – | 46.9%
